Assay outcomes: PubChem, several laboratories
bCat KO growth: beta-catenin-lacking colon tumor cell growth suppression; HCT116 beta-catenin knockout viability, CellTiter-Glo, 60 h; stronger effect = lower value; viability, % at 10 µM; actives 1.5% (n = 140,000);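 active means viability at or under a set limit, the compound median less 4 SD, cut at about 6% in these data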
Autophagy mod: autophagy modulation, high-content screen; MEF GFP-LC3 puncta imaging; test concentration mostly 10 µM; calls only at 10 µM (by protocol); actives 0.98% (n = 190,000); AID 463193;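 active means percentage of spot-positive cells more than 3 SD above its plate mean, without a fluorescence outlier flag or 80% toxicity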
L major viab: reduces viability of Leishmania major promastigotes; resazurin fluorescence viability; inhibition, % at 10 µM; actives 9% (n = 200,000); in the data active means inhibition above about 50%;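 further: promastigotes grown with compound for 44 hours at 28 °C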
Dynein cargo inh: blocks dynein driven cargo transport along microtubules | 3617.4 mouse cells, GR-EGFP nuclear translocation imaging; test concentration mostly 20 µM; stimulated with dexamethasone, 1 µM; stronger effect = lower value | z-score, hits read low | actives 0.47% (n = 220,000);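 active means plate z-score of nuclear minus cytoplasmic receptor signal below a set negative limit, without overly bright fluorescence or cell loss, cut at about -3.5 in these data, passing the limit was not always enough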;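 further: z-score of nuclear minus cytoplasmic ring GR-EGFP intensity difference per well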
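Buffer or medium: tet-free, stripped-serum medium; reagent: dexamethasone at 1.0 µM final, 30 min; incubation: 48 h induction, 1 h compound, 30 min dex at 37 °C; measured by: formaldehyde fixation, Hoechst nuclear stain, 10x automated fluorescence imaging; read-out: nuclear-to-cytoplasmic GR-EGFP distribution per well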
PTEN del growth: PTEN-deleted cell growth suppression | HCT116 PTEN-null viability, CellTiter-Glo, 60 h; stronger effect = lower value | viability, % at 10 µM | actives 1.2% (n = 140,000) | AID 827;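 active means viability at or below a set limit, 4 SD under the median of all tested compounds, cut at about 3.7% in these data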;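 further: PTEN knockout HCT116 line with beta catenin targeted HCT116 as companion control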
Large screens that a line does not name were inactive. Most compounds without a hit are left out; they make up all but 9.2% or so of the library.

COc1cc(OC)c(OC)cc1/C=N/NC(=S)NCC1CCCO1 (stereo not drawn)	none
CCc1cccc(CC)c1NC(=S)NCC(c1cccnc1)N1CCOCC1 (stereo not drawn)	none
COc1ccc(/C=C2/SC(=O)N(CC(=O)Nc3cc(C)on3)C2=O)cc1OC	none
O=c1[nH][nH]c(C(F)(F)F)c1/C=N/N1CCOCC1	none (no result: bCat KO growth, PTEN del growth)
Cc1ccc(-c2nn(C)c(=O)c3ccccc23)cc1CN1CCCCC1	none (no result: bCat KO growth, Autophagy mod, L major viab, PTEN del growth)
COc1ccc(C(=O)NNC(=O)c2cccc(F)c2)cc1	none (no result: bCat KO growth, PTEN del growth)
CN1CCN(Cc2cccc(Oc3ccc(Cl)cc3)c2)CC1	L major viab 100.3
O=S(=O)(c1cnccc1N1CCN(/N=C/c2ccc(Cl)cc2)CC1)N1CCCCC1	L major viab 79
COc1ccc(/C=C/c2nnc(NC(=O)CC(C)C)s2)cc1	none (no result: bCat KO growth, Autophagy mod, L major viab, PTEN del growth)
CCN1CCCC1Cn1cnc2c([nH]c3cccc(Cl)c32)c1=O (stereo not drawn)	L major viab 81
COc1cccc(-c2nn(C)c3sc(C(=O)NCc4ccco4)cc23)c1	none
c1ccc2c(c1)ncn2CCCOc1ccc2c(c1)CCC2	none
COC(=O)c1c(NC(=O)Cn2cnc([N+](=O)[O-])n2)sc2c1CCC(C)C2 (stereo not drawn)	L major viab 100
CCc1nnc(NC(=O)CSc2nnc(CNC(=O)c3cc(OC)c(OC)c(OC)c3)o2)s1	none (no result: bCat KO growth, PTEN del growth)
COc1cc(CO)ccc1OCc1nnnn1-c1ccc(C)cc1	none (no result: bCat KO growth, PTEN del growth)
Cc1cccc(Cl)c1OCCCCn1ccnc1	L major viab 98.0
COc1ccccc1N1CCN(C(CNC(=O)C2CCCCC2)c2cccnc2)CC1 (stereo not drawn)	L major viab 51
COCCOC(=O)c1[nH]c2c(c1C)C(=O)CC(c1cccs1)C2 (stereo not drawn)	Autophagy mod active (no result: bCat KO growth, PTEN del growth)
CCOc1cccc(CNc2ccc(O)cc2)c1OCc1ccc(Cl)cc1Cl	L major viab 100
O=C(NNc1ccccc1[N+](=O)[O-])Nc1ccc(Cl)c(Cl)c1	L major viab 78
COC(=O)[C@@]1(Cc2ccc(OC)cc2)[C@H]2c3cc(C(=O)N(C)C)n(CCc4ccc(OC)c(Br)c4)c3C[C@H]2CN1C(=O)c1ccccc1	L major viab 62
COC(=O)Cc1cc(OC)c(OC)cc1S(=O)(=O)N(C)C	none (no result: bCat KO growth, PTEN del growth)
COC(=O)c1c(NC(=S)NN2CCN(C)CC2)sc2c1CCC(C)C2 (stereo not drawn)	L major viab 100 (no result: bCat KO growth, PTEN del growth)
Cc1ncc([N+](=O)[O-])n1CCOC(=O)Nc1ccc([N+](=O)[O-])cc1	none
CN(c1ccc(OCC(=O)N2CCN(c3ccc(F)cc3)CC2)cc1)S(=O)(=O)c1cccs1	none (no result: bCat KO growth, PTEN del growth)
Cc1cc(N)ccc1-n1c(C)ccc1C	none
CCOc1ccc(CCNS(=O)(=O)c2cccc3nsnc23)cc1OCC	none
COC(=O)c1ccc(CSc2nc3c(c(=O)n2-c2ccc(Br)cc2)SCC3)o1	L major viab 98
O=C1CC(C(=O)Nc2ccc(F)cc2)S/C(=N\N=C\c2ccco2)N1 (stereo not drawn)	none
CC(C)Oc1ccc(C(CC(=O)N(C)CCC#N)c2ccc(F)cc2)cc1 (stereo not drawn)	L major viab 52.8
O=C(c1nc2ccccn2c1CNCCn1ccc2ccccc21)N1CCOCC1	none (no result: bCat KO growth, Autophagy mod, L major viab, PTEN del growth)
O=C1C=CC(=O)N1CCCCCCN1C(=O)C=CC1=O	Dynein cargo inh -4
COc1cc(N(C(=O)Cc2cccs2)C(C(=O)NC2CCCCC2)c2ccc(C)cc2)ccc1-n1cnnn1 (stereo not drawn)	L major viab 63, PTEN del growth 1.4
CC(C)COc1cccc(C(=O)NC(=S)Nc2cccc(NC(=O)c3ccccc3Cl)c2)c1	L major viab 80.2
Cc1nn(-c2ccccc2)c(C)c1C(=O)OCC(=O)NC12CC3CC(CC(C3)C1)C2	none
COC(=O)c1ccc(COC(=O)CNS(=O)(=O)c2ccc(C)cc2)cc1	none (no result: bCat KO growth, PTEN del growth)
Cc1ccc(-c2ccc(/C=C3\C(=O)ON=C3c3ccccc3)o2)c([N+](=O)[O-])c1	L major viab 98
Cc1ccc(Cn2ncc3c(N4CCN(C5CCCC5)CC4)ncnc32)cc1	L major viab 55 (no result: bCat KO growth, PTEN del growth)
CCn1c(C)nc2cc(C(=O)N/N=C/c3cccc(OC)c3O)ccc21	L major viab 94 (no result: bCat KO growth, PTEN del growth)
CCN1/C(=C2\OC(=S)N(C)C2=O)C=Cc2ccccc21	none (no result: bCat KO growth, PTEN del growth)
COC(=O)c1ccc(CSc2nnc(-c3ccncc3)n2Cc2ccccc2)o1	L major viab 76
COc1ccc(S(=O)(=O)NCC2CCCN(C(=O)c3sccc3C)C2)cc1 (stereo not drawn)	Autophagy mod active (no result: bCat KO growth, PTEN del growth)
Cc1ccc(CCNC(=O)CNC(=S)N(Cc2ccccc2)Cc2cccnc2)cc1	none (no result: bCat KO growth, PTEN del growth)
O=C(c1ccc(NS(=O)(=O)c2cccs2)cc1)N1CCN(c2ccccc2Cl)CC1	none (no result: bCat KO growth, PTEN del growth)
O=C(Cc1csc(N2CCOCC2)n1)N/N=C/c1ccc(Cl)cc1Cl	L major viab 69.3
Cc1ccc(NC(=S)N2CCCC(c3nc4ccccc4[nH]3)C2)cc1 (stereo not drawn)	L major viab 89 (no result: bCat KO growth, PTEN del growth)
c1cnc(Oc2ccc(-c3nnco3)cc2)cn1	none
COc1cc(C(=O)NCc2nnc(SCC(=O)N3CCCc4ccccc43)o2)cc(OC)c1OC	none (no result: bCat KO growth, PTEN del growth)
Cc1cccc(C)c1-n1c(C)cc(/C=N/NC(N)=S)c1C	L major viab 96.5
CCn1c(NC(=O)C(C)C)c(-c2ccccc2)c(=O)c2ccccc21	none (no result: bCat KO growth, Autophagy mod, L major viab, PTEN del growth)
Cc1ccc([N+](=O)[O-])c(OCCN2CCCCCC2)c1	L major viab 97.4
O=C1CS/C(=N/N=C/c2cccs2)N1Cc1ccc(F)cc1	none (no result: bCat KO growth, Autophagy mod, L major viab, PTEN del growth)
Cc1c(C(=O)N/N=C/C(C)C)[nH]c2ccc([N+](=O)[O-])cc12	L major viab 51
O/C(=C\c1nc2ccccc2nc1/C=C(\O)c1ccccc1)c1ccccc1	L major viab 98.1 (no result: bCat KO growth, PTEN del growth)
C=CCSc1nccc(-c2nn(-c3ccc(C)cc3)ccc2=O)n1	Autophagy mod active
COCCCN1C(=O)c2ccc(C(=O)O)cc2C1=O	none
Cc1ccc(C)c(C(=O)CCC(=O)O)c1	none (no result: bCat KO growth, Autophagy mod, L major viab, PTEN del growth)
CC(C)Oc1cccc(C(=O)NC(=S)Nc2ccccc2)c1	L major viab 86.1
O=C(/C=C/c1cccnc1)c1cc(F)ccc1O	none (no result: bCat KO growth, Autophagy mod, L major viab, PTEN del growth)
CCN(CC)CCOC(=O)C1(c2ccccc2)CCOCC1	L major viab 73.0
Cc1ccc(C(=O)CSc2nnc(C(C)C)n2C)cc1C	none (no result: bCat KO growth, PTEN del growth)
Cc1ccccc1N1C(=O)C2C3CC(=O)C(c4ccccc43)C2C1=O (stereo not drawn)	none
O=C(NC1CS(=O)(=O)CC1NCc1ccco1)c1ccccc1 (stereo not drawn)	none
Fc1ccc(Cn2cnc3ccccc32)cc1	none
Cc1ccc(S(=O)(=O)N2CCN(c3ccccc3)CC2)cc1C(N)=O	none (no result: bCat KO growth, PTEN del growth)
